In ChEMBL document CHEMBL2021878, “Discovery of Potent Dual PPARα Agonists/CB1 Ligands” (ACS Med Chem Lett, 2011):
Activity calls are given as the source filed them. The rule behind the calls is not given here.

Legend:
[1] = biological target: Cannabinoid receptor 2 (Mus musculus) (UniProt P47936); assay: Antagonist activity at CB2 receptor in ICR mouse vas deferens assessed as inhibition of JWH-015-stimulated electrically-induced muscle contraction; assay type: functional, tissue-based
[2] = biological target: T1, Peroxisome proliferator-activated receptor alpha (Homo sapiens, UniProt Q07869); assay: Agonist activity at human PPARalpha expressed in MCF7 cells co-transfected CPTI DR1-type RE after 6 hrs by luciferase reporter gene assay; assay type: functional, cell-based
T1 sequence (Q07869 whole entry): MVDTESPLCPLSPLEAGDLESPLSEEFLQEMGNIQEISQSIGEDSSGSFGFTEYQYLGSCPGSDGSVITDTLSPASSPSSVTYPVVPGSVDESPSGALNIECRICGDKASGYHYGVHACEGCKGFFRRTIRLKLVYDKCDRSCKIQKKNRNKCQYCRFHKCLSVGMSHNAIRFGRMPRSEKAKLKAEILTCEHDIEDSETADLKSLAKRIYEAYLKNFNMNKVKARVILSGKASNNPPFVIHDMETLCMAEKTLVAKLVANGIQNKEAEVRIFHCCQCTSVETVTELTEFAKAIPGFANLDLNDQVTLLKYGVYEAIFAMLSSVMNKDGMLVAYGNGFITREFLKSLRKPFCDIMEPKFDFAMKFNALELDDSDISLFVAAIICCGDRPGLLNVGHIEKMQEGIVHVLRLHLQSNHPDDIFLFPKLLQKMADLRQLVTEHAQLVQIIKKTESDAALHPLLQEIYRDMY
Procedure, shortened: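 Luciferase reporter assay in extracts of MCF-7 cells transiently transfected with a human CPTI DR1-type response element reporter (four copies), plus PPARα, RXRα and NCoR vectors. Cells exposed 6 h to compounds at 10 μM, DMSO as solvent control. Basal and ligand-induced activity recorded.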

[3] = biological target: T1, Peroxisome proliferator-activated receptor alpha; assay: Agonist activity at human PPARalpha expressed in MCF7 cells co-transfected CPTI DR1-type RE after 16 hrs by luciferase reporter gene assay; assay type: functional, cell-based
Procedure, shortened: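 Luciferase reporter assay in extracts of MCF-7 cells transiently transfected with a reporter carrying four copies of the human CPTI DR1-type response element, plus PPARα, RXRα and NCoR expression vectors. Cells treated 16 h with compounds at 10 μM, DMSO as solvent control. Mean of at least three experiments with SD; two-tailed paired Student's t-test against solvent.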

[4] = biological target: Cannabinoid receptor 1 (Mus musculus) (UniProt P47746); assay: Agonist activity at CB1 receptor in ICR mouse vas deferens assessed as inhibition of amplitude of electrically-stimulated muscle contraction at 10^-7 to 1.8 x 10^-5 M relative to control; assay type: functional, tissue-based
Chain of Cannabinoid receptor 1 (Mus musculus) (P47746 whole entry): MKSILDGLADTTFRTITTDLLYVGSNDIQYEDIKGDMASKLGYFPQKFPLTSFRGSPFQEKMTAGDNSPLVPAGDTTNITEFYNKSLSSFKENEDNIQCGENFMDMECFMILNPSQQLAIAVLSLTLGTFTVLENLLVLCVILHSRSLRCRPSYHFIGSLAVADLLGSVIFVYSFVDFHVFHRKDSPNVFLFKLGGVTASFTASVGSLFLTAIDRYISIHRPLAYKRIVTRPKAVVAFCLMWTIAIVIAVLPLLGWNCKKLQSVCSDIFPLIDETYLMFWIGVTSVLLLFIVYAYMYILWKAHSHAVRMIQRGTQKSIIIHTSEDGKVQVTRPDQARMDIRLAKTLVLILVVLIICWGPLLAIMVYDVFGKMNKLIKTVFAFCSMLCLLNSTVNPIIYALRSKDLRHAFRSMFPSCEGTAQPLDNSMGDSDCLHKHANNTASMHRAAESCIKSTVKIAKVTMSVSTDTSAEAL
Procedure, shortened: (§1)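 Mouse vas deferens, electrically stimulated nerve-smooth muscle preparation. Compounds tested at 10^-7 to 1.8 × 10^-5 M for effects on the nonstimulated basal recording and on the amplitude of electrically evoked contractions. Read-out was % inhibition of evoked contraction compared with vehicle.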

[5] = biological target: Cannabinoid receptor 1 (Mus musculus) (UniProt P47746); assay: Antagonist activity at CB1 receptor in ICR mouse vas deferens assessed as inhibition of ACEA-stimulated electrically-induced muscle contraction at 10^-6 M; assay type: functional, tissue-based
Procedure, shortened: (§2)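 Mouse vas deferens under electrical stimulation. Tissues were preincubated with compound at 10^-6 or 2 × 10^-6 M, then increasing concentrations of the CB1 agonist ACEA were added. Mean ± SEM, n = 6–8.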

[6] = biological target: Cannabinoid receptor 1 (Homo sapiens, UniProt P21554); assay: Displacement of [3H]-CP55940 from CB1 receptor after 90 mins by liquid scintillation counting
Chain of Cannabinoid receptor 1 (P21554 whole entry): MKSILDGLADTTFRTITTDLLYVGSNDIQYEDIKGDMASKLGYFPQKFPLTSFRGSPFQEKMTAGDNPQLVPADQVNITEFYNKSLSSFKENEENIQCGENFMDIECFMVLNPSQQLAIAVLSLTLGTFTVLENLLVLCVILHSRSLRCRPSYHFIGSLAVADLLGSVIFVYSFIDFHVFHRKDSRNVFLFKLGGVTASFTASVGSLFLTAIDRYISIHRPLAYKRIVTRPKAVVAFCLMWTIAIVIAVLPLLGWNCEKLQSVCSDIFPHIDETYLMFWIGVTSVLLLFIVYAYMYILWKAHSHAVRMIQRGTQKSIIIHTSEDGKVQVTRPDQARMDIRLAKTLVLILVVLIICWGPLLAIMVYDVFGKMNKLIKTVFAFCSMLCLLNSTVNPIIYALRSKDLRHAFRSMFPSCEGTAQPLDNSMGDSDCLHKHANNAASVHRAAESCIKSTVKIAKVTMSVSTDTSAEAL

[7] = biological target: Cannabinoid receptor 1 (Mus musculus) (UniProt P47746); assay: Antagonist activity at CB1 receptor in ICR mouse vas deferens assessed as inhibition of ACEA-stimulated electrically-induced muscle contraction at 2 x 10^-6 M; assay type: functional, tissue-based; procedure, shortened: as §2
[8] = test system: Rattus norvegicus; assay: Inhibition of food intake in Wistar rat at 0.03 to 3 mg/kg, ip after 30 to 240 mins; assay type: functional, organism-based
[9] = biological target: Cannabinoid receptor 1 (Mus musculus) (UniProt P47746); assay: Agonist activity at CB1 receptor in ICR mouse vas deferens assessed as effect on amplitude of nonstimulated muscle contraction at 10^-7 to 1.8 x 10^-5 M relative to control; assay type: functional, tissue-based; procedure, shortened: as §1
[10] = biological target: Cannabinoid receptor 2 (Homo sapiens) (UniProt P34972); assay: Displacement of [3H]-CP55940 from CB2 receptor after 90 mins by liquid scintillation counting
Chain of Cannabinoid receptor 2 (Homo sapiens) (P34972 whole entry): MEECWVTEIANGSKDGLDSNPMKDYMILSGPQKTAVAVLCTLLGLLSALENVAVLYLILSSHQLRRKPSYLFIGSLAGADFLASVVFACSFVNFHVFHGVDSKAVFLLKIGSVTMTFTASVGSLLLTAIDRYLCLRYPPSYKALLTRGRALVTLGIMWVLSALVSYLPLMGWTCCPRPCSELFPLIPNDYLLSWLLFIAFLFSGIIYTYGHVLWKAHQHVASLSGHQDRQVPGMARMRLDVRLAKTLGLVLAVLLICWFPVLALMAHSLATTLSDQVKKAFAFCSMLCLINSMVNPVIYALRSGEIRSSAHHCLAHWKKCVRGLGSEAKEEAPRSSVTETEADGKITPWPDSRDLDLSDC

Chain of Cannabinoid receptor 2 (Mus musculus) (P47936 whole entry): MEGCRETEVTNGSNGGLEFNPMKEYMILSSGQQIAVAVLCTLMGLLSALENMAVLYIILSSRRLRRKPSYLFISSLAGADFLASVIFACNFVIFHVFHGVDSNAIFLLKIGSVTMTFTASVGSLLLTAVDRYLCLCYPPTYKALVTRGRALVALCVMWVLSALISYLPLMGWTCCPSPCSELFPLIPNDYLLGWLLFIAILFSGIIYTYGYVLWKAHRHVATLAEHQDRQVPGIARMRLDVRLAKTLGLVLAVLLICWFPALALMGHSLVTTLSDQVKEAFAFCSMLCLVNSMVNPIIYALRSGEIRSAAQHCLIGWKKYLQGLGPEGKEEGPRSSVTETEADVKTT

Activity [1]	EC50 [2]	EC50 [3]	inhibition [4]	Activity [5]	Ki [6]	Activity [7]	Activity [9]	Activity [10]	inhibition [5]	Structure (SMILES)	inhibition [8]
Active	971 nM	–	< 10%	Active	4.6 nM	Active	inactive	–	–	Cc1c(C(=O)Nc2ccc(O)cc2)nn(-c2ccc(Cl)cc2Cl)c1-c1ccc(Cl)cc1	inactive
–	185 nM	152 nM	–	–	–	–	–	–	–	CCCCCCCC/C=C\CCCCCCCC(=O)NCCO [OLEOYLETHANOLAMIDE]	–
–	–	–	–	–	–	–	–	–	Active	Cc1c(C(=O)NN2CCCCC2)nn(-c2ccc(Cl)cc2Cl)c1-c1ccc(I)cc1	–

More lines, now with the values behind:

Structure (SMILES)	Activity [1]	EC50 [2]	EC50 [3]	inhibition [4]	Activity [5]	Ki [6]	Activity [7]	Activity [9]	Activity [10]	inhibition [5]	inhibition [8]
CCOC(=O)C(C)(C)Oc1cccc(NC(=O)c2nn(-c3ccc(Cl)cc3Cl)c(-c3ccc(Cl)cc3)c2C)c1	inactive	856 nM	743 nM	< 10%	Active	65 nM	Active	inactive	–	–	inactive
CCOC(=O)C(C)(C)Oc1ccc(NC(=O)c2nn(-c3ccc(Cl)cc3Cl)c(-c3ccc(Cl)cc3)c2C)cc1	–	1480 nM	–	–	–	109 nM	–	–	inactive	–	–
Cc1c(C(=O)Nc2cccc(O)c2)nn(-c2ccc(Cl)cc2Cl)c1-c1ccc(Cl)cc1	–	887 nM	989 nM	–	–	52 nM	–	–	–	–	–
